Experiments:
[1] = Metabolic stability in human liver microsomes assessed as parent compound remaining at 1 uM after 30 mins in presence of NADPH by LC/MS/MS analysis; assay type: ADME, Microsome; conditions: read-out: Stability
Outline: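 Compound at 1 μM final with 0.5 mg/mL microsomal protein in 100 mM phosphate buffer pH 7.4 at 37 °C, started by adding an NADPH-regenerating system. Reactions were quenched with cold acetonitrile at 0 and 30 min and spun down. Supernatant was analysed by LC-MS/MS. The 0-min sample, quenched before NADPH addition, was set as 100%, and percent parent remaining came from peak areas.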

[2] = target: Calcium/calmodulin-dependent protein kinase kinase 2 (Homo sapiens) (UniProt Q96RR4); test: Binding affinity to wild-type human partial length CAMKK2 (D65 to V471 residues) expressed in bacterial expression system assessed as residual binding level at 1 uM by Kinomescan method relative to control
[3] = target: Cyclin-dependent kinase 13 (Homo sapiens) (UniProt Q14004); test: Binding affinity to wild-type human partial length CDC2L5 (H675 to S1054 residues) expressed in mammalian expression system assessed as residual binding level at 1 uM by Kinomescan method relative to control
[4] = target: Cyclin-dependent kinase 5 (Homo sapiens) (UniProt Q00535); test: Binding affinity to wild-type human full length CDK5 (M1 to P292 residues) expressed in bacterial expression system assessed as residual binding level at 1 uM by Kinomescan method relative to control
[5] = target: Citron Rho-interacting kinase (Homo sapiens) (UniProt O14578); test: Binding affinity to wild-type human partial length CIT (M68 to E432 residues) expressed in bacterial expression system assessed as residual binding level at 1 uM by Kinomescan method relative to control
[6] = target: Death-associated protein kinase 1 (Homo sapiens) (UniProt P53355); test: Binding affinity to wild-type human partial length DAPK1 (M1 to F296 residues) expressed in bacterial expression system assessed as residual binding level at 1 uM by Kinomescan method relative to control
[7] = target: Serine/threonine-protein kinase 17A (Homo sapiens) (UniProt Q9UEE5); test: Binding affinity to wild-type human partial length DRAK1 (R32 to E363 residues) expressed in bacterial expression system assessed as residual binding level at 1 uM by Kinomescan method relative to control
[8] = target: Dual specificity tyrosine-phosphorylation-regulated kinase 2 (Homo sapiens) (UniProt Q92630); test: Binding affinity to wild-type human full length DYRK2 (M1 to S528 residues) expressed in mammalian expression system assessed as residual binding level at 1 uM by Kinomescan method relative to control
[9] = target: Ephrin type-A receptor 4 (Homo sapiens) (UniProt P54764); test: Binding affinity to wild-type human partial length EPHA4 (T601 to R897 residues) expressed in bacterial expression system assessed as residual binding level at 1 uM by Kinomescan method relative to control
[10] = test system: Receptor-type tyrosine-protein kinase FLT3 (Homo sapiens), P36888 [D835Y]; test: Binding affinity to human partial length FLT3 D835Y mutant (Q580 to Y969 residues) expressed in bacterial expression system assessed as residual binding level at 1 uM by Kinomescan method relative to control
Outline: (§1)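 Kinome-wide selectivity panel run by the KINOMEscan method, with the test compound at a single concentration of 1 μM. Wild-type and mutant kinases were profiled in the same screen.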

[11] = test system: Mast/stem cell growth factor receptor Kit (Homo sapiens), P10721 [V559D,T670I]; test: Binding affinity to human partial length KIT V559D/T670I double mutant (Y545 to D952 residues) expressed in bacterial expression system assessed as residual binding level at 1 uM by Kinomescan method relative to control; outline: as §1
[12] = test system: Hepatocyte growth factor receptor (Homo sapiens), P08581 [Y1235D]; test: Binding affinity to human partial length MET Y1235D mutant (D1010 to S1367 residues) expressed in bacterial expression system assessed as residual binding level at 1 uM by Kinomescan method relative to control; outline: as §1
[13] = target: Mitogen-activated protein kinase kinase kinase 10 (Homo sapiens) (UniProt Q02779); test: Binding affinity to wild-type human partial length MLK2 (V52 to W380 residues) expressed in bacterial expression system assessed as residual binding level at 1 uM by Kinomescan method relative to control
[14] = target: Myosin-IIIa (Homo sapiens) (UniProt Q8NEV4); test: Binding affinity to wild-type human partial length MYO3A (M1 to K338 residues) expressed in bacterial expression system assessed as residual binding level at 1 uM by Kinomescan method relative to control
[15] = target: Serine/threonine-protein kinase Nek2 (Homo sapiens) (UniProt P51955); test: Binding affinity to wild-type human partial length NEK2 (M1 to K309 residues) expressed in bacterial expression system assessed as residual binding level at 1 uM by Kinomescan method relative to control
[16] = test system: Phosphatidylinositol 4,5-bisphosphate 3-kinase catalytic subunit alpha isoform (Homo sapiens), P42336 [C420R]; test: Binding affinity to human partial length PIK3CA C420R mutant (R108 to N1068 residues) expressed in mammalian expression system assessed as residual binding level at 1 uM by Kinomescan method relative to control
[17] = test system: Phosphatidylinositol 4,5-bisphosphate 3-kinase catalytic subunit alpha isoform (Homo sapiens), P42336 [Q546K]; test: Binding affinity to human partial length PIK3CA Q546K mutant (R108 to N1068 residues) expressed in mammalian expression system assessed as residual binding level at 1 uM by Kinomescan method relative to control
[18] = target: cAMP-dependent protein kinase catalytic subunit alpha (Homo sapiens) (UniProt P17612); test: Binding affinity to wild-type human partial length PKAC-alpha (G10 to F351 residues) expressed in bacterial expression system assessed as residual binding level at 1 uM by Kinomescan method relative to control
[19] = target: Serine/threonine-protein kinase N2 (Homo sapiens) (UniProt Q16513); test: Binding affinity to wild-type human partial length PKN2 (E634 to C984 residues) expressed in bacterial expression system assessed as residual binding level at 1 uM by Kinomescan method relative to control
[20] = target: TRAF2 and NCK-interacting protein kinase (Homo sapiens) (UniProt Q9UKE5); test: Binding affinity to wild-type human partial length TNIK (D4 to K311 residues) expressed in bacterial expression system assessed as residual binding level at 1 uM by Kinomescan method relative to control
[21] = target: Serine/threonine-protein kinase ULK2 (Homo sapiens) (UniProt Q8IYT8); test: Binding affinity to wild-type human partial length ULK2 (M1 to S301 residues) expressed in mammalian expression system assessed as residual binding level at 1 uM by Kinomescan method relative to control
[22] = target: Receptor tyrosine-protein kinase erbB-4 (Homo sapiens, UniProt Q15303); test: Inhibition of recombinant N-terminal GST-tagged human ErbB4 cytoplasmic domain expressed in baculovirus expression system by Z-LYTE assay
[23] = target: Tyrosine-protein kinase Blk (Homo sapiens, UniProt P51451); test: Inhibition of recombinant full length His-tagged human Blk cytoplasmic domain expressed in Baculovirus expression system by Z-LYTE assay
Tyrosine-protein kinase Blk, sequence (P51451 whole entry, the tested form may be a part): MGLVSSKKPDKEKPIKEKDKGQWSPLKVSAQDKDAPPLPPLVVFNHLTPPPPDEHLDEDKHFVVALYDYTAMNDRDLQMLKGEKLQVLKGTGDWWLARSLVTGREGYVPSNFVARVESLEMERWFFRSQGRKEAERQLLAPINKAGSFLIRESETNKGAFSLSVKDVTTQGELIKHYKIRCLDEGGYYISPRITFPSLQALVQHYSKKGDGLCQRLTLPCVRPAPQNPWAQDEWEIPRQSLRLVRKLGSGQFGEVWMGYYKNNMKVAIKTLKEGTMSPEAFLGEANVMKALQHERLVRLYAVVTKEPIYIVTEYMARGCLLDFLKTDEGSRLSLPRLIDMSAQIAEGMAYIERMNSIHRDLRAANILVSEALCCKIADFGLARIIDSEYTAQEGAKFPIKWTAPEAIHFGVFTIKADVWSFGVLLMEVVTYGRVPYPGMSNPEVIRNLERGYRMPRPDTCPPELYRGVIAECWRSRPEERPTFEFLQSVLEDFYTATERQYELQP

Phosphatidylinositol 4,5-bisphosphate 3-kinase catalytic subunit alpha isoform (Homo sapiens), P42336 [C420R], sequence (P42336 whole entry C420R, the tested form may be a part, canonical isoform): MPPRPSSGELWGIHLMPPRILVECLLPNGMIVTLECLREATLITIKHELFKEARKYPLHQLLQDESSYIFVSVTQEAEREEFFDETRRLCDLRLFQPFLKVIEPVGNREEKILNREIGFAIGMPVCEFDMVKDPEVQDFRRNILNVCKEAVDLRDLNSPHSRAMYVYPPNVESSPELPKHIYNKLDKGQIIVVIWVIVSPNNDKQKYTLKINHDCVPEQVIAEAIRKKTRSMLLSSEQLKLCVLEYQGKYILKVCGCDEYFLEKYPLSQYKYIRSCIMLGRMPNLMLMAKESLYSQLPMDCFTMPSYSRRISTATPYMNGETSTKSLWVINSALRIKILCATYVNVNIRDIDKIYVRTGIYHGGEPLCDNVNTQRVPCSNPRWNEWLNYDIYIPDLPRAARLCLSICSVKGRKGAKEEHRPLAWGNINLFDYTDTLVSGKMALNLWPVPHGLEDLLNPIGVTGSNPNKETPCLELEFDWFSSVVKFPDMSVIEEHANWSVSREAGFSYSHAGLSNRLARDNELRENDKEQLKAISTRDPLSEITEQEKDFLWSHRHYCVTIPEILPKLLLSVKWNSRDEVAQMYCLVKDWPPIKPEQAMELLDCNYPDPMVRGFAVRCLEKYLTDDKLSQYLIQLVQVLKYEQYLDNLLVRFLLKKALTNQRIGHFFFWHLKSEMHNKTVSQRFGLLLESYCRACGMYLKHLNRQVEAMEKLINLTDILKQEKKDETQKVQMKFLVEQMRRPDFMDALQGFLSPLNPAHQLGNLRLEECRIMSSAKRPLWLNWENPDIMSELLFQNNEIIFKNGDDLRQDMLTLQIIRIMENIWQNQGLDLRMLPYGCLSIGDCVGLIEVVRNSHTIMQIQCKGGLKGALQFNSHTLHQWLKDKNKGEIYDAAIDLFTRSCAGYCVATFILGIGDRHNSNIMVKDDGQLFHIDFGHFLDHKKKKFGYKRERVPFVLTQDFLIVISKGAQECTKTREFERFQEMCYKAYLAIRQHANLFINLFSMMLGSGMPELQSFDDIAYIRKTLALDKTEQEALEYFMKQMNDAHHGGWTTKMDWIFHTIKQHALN
Serine/threonine-protein kinase Nek2 (Homo sapiens), sequence (P51955 whole entry, the tested form may be a part, canonical isoform): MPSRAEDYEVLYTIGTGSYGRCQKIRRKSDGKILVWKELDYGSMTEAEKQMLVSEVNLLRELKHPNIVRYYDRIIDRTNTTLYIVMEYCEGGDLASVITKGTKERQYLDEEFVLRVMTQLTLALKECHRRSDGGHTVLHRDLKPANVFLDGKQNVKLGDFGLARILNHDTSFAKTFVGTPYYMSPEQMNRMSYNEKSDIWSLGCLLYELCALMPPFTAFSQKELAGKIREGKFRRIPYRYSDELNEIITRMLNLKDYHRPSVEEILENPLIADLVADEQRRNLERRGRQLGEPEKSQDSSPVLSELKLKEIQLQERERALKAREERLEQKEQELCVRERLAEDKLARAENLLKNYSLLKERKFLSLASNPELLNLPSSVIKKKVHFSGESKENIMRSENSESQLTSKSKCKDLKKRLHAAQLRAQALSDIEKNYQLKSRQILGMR
TRAF2 and NCK-interacting protein kinase (Homo sapiens), sequence (Q9UKE5 whole entry, looked up, the tested form may be a part): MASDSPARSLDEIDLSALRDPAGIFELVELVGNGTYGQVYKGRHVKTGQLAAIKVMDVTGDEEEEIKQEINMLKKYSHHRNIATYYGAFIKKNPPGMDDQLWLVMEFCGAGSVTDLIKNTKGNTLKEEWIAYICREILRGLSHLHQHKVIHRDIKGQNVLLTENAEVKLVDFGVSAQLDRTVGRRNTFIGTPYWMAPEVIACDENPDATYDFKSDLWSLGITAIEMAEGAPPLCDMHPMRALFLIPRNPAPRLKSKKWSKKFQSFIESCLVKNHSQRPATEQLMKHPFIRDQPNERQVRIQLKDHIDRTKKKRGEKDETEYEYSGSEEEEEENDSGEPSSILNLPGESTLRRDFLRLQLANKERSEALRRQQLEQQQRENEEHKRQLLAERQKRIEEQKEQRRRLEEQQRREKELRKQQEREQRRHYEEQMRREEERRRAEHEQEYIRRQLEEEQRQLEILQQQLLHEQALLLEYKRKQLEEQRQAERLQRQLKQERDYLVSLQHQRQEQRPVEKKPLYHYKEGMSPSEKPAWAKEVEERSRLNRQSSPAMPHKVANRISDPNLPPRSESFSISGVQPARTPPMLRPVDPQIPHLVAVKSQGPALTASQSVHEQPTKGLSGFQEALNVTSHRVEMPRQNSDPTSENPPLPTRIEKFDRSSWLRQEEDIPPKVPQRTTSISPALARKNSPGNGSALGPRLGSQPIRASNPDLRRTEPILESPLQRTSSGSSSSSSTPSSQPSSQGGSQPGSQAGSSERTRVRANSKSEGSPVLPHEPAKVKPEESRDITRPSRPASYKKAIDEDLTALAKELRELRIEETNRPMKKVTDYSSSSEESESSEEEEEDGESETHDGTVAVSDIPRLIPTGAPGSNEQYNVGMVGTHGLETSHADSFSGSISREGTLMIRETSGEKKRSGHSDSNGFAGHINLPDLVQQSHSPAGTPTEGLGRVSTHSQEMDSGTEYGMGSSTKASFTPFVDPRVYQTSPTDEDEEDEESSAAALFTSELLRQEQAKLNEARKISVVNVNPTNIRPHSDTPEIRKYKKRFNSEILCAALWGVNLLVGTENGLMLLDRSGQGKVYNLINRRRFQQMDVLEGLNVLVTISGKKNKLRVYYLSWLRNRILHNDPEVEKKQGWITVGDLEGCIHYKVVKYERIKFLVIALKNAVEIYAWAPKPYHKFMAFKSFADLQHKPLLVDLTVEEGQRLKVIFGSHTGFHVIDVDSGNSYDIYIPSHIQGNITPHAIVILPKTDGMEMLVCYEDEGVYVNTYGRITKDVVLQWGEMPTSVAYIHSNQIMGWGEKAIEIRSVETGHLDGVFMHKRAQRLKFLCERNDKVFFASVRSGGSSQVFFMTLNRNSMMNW
Calcium/calmodulin-dependent protein kinase kinase 2 (Homo sapiens), sequence (Q96RR4 2-588 limits assumed): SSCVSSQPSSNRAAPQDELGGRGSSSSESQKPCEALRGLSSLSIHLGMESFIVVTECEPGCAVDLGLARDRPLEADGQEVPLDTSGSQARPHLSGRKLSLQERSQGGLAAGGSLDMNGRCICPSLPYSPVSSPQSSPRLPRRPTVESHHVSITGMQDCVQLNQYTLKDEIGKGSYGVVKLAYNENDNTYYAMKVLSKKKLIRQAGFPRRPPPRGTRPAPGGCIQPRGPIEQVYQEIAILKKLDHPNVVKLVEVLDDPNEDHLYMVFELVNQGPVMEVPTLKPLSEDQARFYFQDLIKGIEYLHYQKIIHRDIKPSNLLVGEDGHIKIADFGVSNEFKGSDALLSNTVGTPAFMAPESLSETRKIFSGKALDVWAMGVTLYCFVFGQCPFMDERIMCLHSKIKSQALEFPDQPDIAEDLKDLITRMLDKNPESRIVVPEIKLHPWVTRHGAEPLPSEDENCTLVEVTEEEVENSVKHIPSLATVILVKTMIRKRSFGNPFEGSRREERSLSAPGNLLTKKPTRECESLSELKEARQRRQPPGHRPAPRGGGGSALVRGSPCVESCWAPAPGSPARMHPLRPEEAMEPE
Serine/threonine-protein kinase ULK2 (Homo sapiens), sequence (Q8IYT8 whole entry, the tested form may be a part): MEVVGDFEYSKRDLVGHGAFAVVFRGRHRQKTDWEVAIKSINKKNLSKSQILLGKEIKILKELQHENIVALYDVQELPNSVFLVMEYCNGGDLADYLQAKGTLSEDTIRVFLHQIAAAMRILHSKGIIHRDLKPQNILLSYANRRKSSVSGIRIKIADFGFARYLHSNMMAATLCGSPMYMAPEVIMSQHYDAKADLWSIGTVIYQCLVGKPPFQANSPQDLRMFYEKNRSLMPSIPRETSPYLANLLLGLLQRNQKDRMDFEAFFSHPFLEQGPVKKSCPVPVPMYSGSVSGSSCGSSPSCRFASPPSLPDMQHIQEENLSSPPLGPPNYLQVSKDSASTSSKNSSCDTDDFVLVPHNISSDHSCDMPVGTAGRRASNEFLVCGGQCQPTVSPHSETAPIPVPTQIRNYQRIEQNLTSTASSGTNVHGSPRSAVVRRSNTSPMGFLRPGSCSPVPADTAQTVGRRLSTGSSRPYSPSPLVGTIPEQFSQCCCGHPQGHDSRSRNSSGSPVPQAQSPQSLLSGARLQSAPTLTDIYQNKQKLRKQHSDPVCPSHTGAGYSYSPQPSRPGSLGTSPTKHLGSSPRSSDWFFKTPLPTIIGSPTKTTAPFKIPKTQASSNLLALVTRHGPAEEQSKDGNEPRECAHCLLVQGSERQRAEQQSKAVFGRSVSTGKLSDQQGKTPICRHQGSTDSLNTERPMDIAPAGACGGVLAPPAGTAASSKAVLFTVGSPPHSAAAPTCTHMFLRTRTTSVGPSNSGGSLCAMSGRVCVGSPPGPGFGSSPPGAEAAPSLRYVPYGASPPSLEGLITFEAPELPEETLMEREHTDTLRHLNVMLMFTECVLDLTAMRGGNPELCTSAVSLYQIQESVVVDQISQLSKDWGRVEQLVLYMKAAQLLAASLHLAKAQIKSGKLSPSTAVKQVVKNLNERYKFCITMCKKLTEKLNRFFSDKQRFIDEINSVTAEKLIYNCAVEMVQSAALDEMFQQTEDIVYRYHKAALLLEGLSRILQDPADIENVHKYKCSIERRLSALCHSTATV

Work on `C=CC(=O)Nc1cc(Nc2ncc(Cl)c(Nc3ccccc3S(=O)(=O)C(C)C)n2)c(OC)cc1N(C)CCN(C)C` yielded a remaining at 0.5 h, 1 µM [1] of 16%, an Activity [2] of 1.6% and an Activity [3] of 91%. For the same compound, the Activity [4] was 85%, the Activity [5] was 99% and the Activity [6] was 59%. The Activity [7] was 83%, the Activity [8] was 100% and the Activity [9] was 80%. It also gave an Activity [10] of 3.6%, an Activity [11] of 60% and an Activity [12] of 62%. It also gave an Activity [13] of 80%, an Activity [14] of 31% and an Activity [15] of 83%. The Activity [16] was 87%, the Activity [17] was 83% and the Activity [18] was 100%. For the same compound, the Activity [19] was 70%, the Activity [20] was 61% and the Activity [21] was 4.3%. The IC50 [22] was 3 nM and the IC50 [23] was 8 nM.

— ChEMBL document CHEMBL4382192, “Discovery of a potent dual ALK and EGFR T790M inhibitor” (Eur J Med Chem, 2017)
